High-throughput results deposited in PubChem BioAssay by The Scripps Research Institute Molecular Screening Center.
CHO-K1 Ca PAM: counter-screen for M1 PAMs: effect in parental CHO-K1 cells; ATP EC20, Fluo-8 calcium fluorescence; 0% at ATP EC20, 100% at ATP max; activation, % at 3 µM; 360,000 tested, 0.02% active; AID 602247;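 active = activation above the run cutoff, the mean activation of all test compounds plus 3 SD, cut at about 40% in these data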;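 note: peak over basal fluorescence ratio in a 140 s read after ATP addition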
CHO-K1 Ca antag: nonselective inhibitor or artifact in parental CHO-K1 cells | ATP-induced calcium, Fluo-8 fluorescence | inhibition, % at 3 µM | 360,000 tested, 0.6% active | AID 602250;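 active = inhibition above a per-plate cutoff, the plate's mean sample inhibition plus 3 SD, cut at about 24% in these data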;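 note: 0% = DMSO plus EC80 ATP and 100% = DMSO alone without ATP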
zfTRPN1 agonist: agonists of zebrafish TRPN1 channel | HEK293 zebrafish TRPN1-YFP, Fluo-8 calcium fluorescence; 100% = response to 87 µM carbachol | activation, % at 3 µM | 220,000 tested, 0.18% active | AID 1424;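 active = activation above its plate's cutoff, the mean activation of test wells on that plate plus 3 SD, cut at about 19% in these data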;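 note: 0% = DMSO alone and 100% = 87 µM carbachol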
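Control set: carbachol 87 µM as high control, DMSO as low control; system: HEK293 stable line with zebrafish TRPN1-YFP; read-out: % activation versus carbachol response; detection: intracellular calcium fluorescence with Fluo-8; doses: single test compound dose, 3 µM nominal, 0.3% DMSO; schedule: dye 1 h 37 °C plus 30 min RT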
TRPML3 ag: human mucolipin-3 channel agonism; Q8TDD5; activation, % at 3 µM; HEK293 TRPML3-YFP, Fluo-8 calcium fluorescence; 100% = the carbachol control signal; AID 1448; 220,000 tested, 0.29% active;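 active = activation above its plate's cutoff, the mean activation of the plate's test wells plus 3 SD, cut at about 12% in these data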;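 note: 0% = DMSO only wells and 100% = carbachol wells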
Target sequence (Q8TDD5 whole entry, looked up): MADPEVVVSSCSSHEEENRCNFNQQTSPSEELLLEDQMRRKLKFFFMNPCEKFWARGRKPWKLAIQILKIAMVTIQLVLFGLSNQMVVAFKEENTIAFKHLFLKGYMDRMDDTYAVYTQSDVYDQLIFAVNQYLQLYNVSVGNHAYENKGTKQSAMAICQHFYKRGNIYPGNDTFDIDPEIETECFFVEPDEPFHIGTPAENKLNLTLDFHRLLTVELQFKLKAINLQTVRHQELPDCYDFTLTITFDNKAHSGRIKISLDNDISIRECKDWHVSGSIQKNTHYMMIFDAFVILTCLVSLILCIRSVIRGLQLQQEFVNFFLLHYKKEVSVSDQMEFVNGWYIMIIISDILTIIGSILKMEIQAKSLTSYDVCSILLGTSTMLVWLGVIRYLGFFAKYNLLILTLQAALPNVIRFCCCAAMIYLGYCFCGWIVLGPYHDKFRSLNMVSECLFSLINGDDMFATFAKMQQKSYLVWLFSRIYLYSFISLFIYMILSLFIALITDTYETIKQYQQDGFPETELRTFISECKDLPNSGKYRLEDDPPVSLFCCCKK
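Material: TRPML3-YFP stable HEK293 cells | Dosing: One concentration, 3 µM nominal, 0.3% DMSO | Timing: 125 s total fluorescence read per well | Technique: Fluo-8 calcium dye fluorescence, ex 470-495, em 515-575 nm | Measure: Percent activation from peak-to-basal fluorescence ratio, scaled between DMSO and carbachol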
CHO-K1 Ca ag: counter-screen for M1 agonists: effect in parental CHO-K1 cells; 360,000 tested, 0.48% active; activation, % at 3 µM; Fluo-8 calcium fluorescence; scaled to maximal ATP response, vehicle zero; in the data active = activation above about 15%;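 note: untransfected CHO-K1 host cells lacking M1 receptor as counterscreen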
The depositor's hits bear a star; / = not tested or not shown. Rows were chosen to be rich in hits. Some 1.2% of all compounds tested hit in one or more screens of this group.

SMILES	CHO-K1 Ca PAM	CHO-K1 Ca antag	zfTRPN1 agonist	TRPML3 ag	CHO-K1 Ca ag
O=C(CCc1nc(-c2ccccc2)no1)NC1CCCCC1	8.6	-6.8	-0.8	0.4	2.8
N#Cc1cn(CCOC(=O)c2cccc(C(F)(F)F)c2)c(=O)[nH]c1=O	-13.1	37.1*	0.4	1.0	0.7
Cc1[nH]n(-c2ccccc2)c(=O)c1C(c1cccc([N+](=O)[O-])c1O)c1c(C)[nH]n(-c2ccccc2)c1=O	11.1	13.0	0.7	0.6	15.2*
O=C1NC[C@H](CCCCN2C[C@H](Cc3ccccc3)N(Cc3ccccc3)C(=O)C2=O)N(CC2CCCCC2)C1=O	-4.4	-5.0	/	/	-0.2
CC(=NNc1nc2ccccc2o1)c1cc2ccccc2cn1	-5.3	17.0	/	/	2.1
O=C(NC(Cc1ccc2c(c1)OCO2)C(=O)NC(Cc1ccccc1)C(=O)O)c1ccccc1 (centres undefined)	-5.9	24.7*	0.2	-0.3	-0.2
Cc1onc(-c2ccccc2)c1C(=O)NC(=S)NNC(=O)c1ccncc1	-3.4	4.5	-0.4	-0.4	-0.5
CCNC(=O)C1(C)CCN1C(=O)CCc1cccc(Cl)c1 (centres undefined)	8.0	1.3	/	/	0.7
CCN(CC)c1ccc2c(-c3ccc(S(=O)(=O)O)cc3S(=O)(=O)[O-])c3ccc(=[N+](CC)CC)cc-3oc2c1	-2.9	8.3	/	/	41.5*
C=CCn1c(=O)[nH]c2nc3cc(N=CN(C)C)c(C)cc3nc2c1=O	10.1	-7.0	26.9*	8.6	1.7
C=CCOn1c(=O)c(-c2ccc(Cl)cc2)[n+]([O-])c2ccccc21	-3.0	-5.1	/	/	0.7
Cn1c(=O)cc(OCCCC(=O)N2CCN(c3ccccc3)CC2)c2ccccc21	-7.0	29.7*	0.6	-0.3	1.6
Nc1[nH]c(C(=O)c2ccccc2)c(-c2ccccc2Br)c1C(=O)c1ccccc1	42.1*	-22.2	/	/	1.4
O=C(NCC1CCCCC1)c1ccc2sc([C@H]3C[C@H](O)[C@@H](CO)O3)nc2c1	-13.1	35.0*	/	/	2.0
COc1ccc(-n2cc(CN(C)C(C)c3ccncn3)c(-c3cccc(F)c3)n2)cc1 (centres undefined)	4.7	-15.2	-0.1	0.1	1.9
Cc1ccc(S(=O)(=O)N2CCC(C(=O)OCC(=O)N(C)C3CCCCC3)CC2)cc1C	-19.2	7.9	/	/	0.9
C[C@]12C(=O)N(c3ccc(F)cc3)C(=O)N1[C@H]1c3ccccc3OC[C@@H]1[C@H]2c1ccccc1	43.8*	-27.8	/	/	2.6
Cc1ccc(CN2CCC(c3cc(-c4ccc(Cl)cc4)n[nH]3)CC2)cc1	-6.5	3.9	/	/	15.5*
CCOc1ccc(NC(=O)c2ccc(CN3CCc4ccccc4C3)cc2)cc1	-24.7	26.6*	/	/	0.2
COC(=O)c1ccc(NC(=O)Nc2ccc(F)c(Cl)c2)cc1	3.3	17.1	7.7	9.2	15.4*
CCOc1ccc(C(CN2CCOCC2)C(C)=O)cc1OC (centres undefined)	-5.1	22.1	/	/	1.0
C=CCNC(=S)Nc1cccc2ccccc12	22.4	-21.5	0.3	-0.1	0.3
Cc1ccccc1-n1c(C)n[nH]c1=S	6.8	8.9	-0.2	1.2	0.0
COc1ccc(C(=O)NCCc2nnc(SCC(=O)Nc3ccccc3)n2C)cc1	-8.2	25.1*	0.8	-0.1	0.4
CC(C)NC(=O)c1ccc2sc([C@H]3C[C@H](O)[C@@H](CO)O3)nc2c1	-4.1	2.3	/	/	0.4
SMILES	CHO-K1 Ca PAM	CHO-K1 Ca antag	zfTRPN1 agonist	TRPML3 ag	CHO-K1 Ca ag
O=c1cc(-c2ccccc2)nc(/C=C/c2ccccc2)[nH]1	16.9	-2.4	0.3	0.5	16.8*
CC(C)Cc1ccc(C(C)C(N)=Nc2ccc(O)cc2)cc1 (centres undefined)	12.5	-10.5	/	/	2.7
COc1ccc(OC)c(-c2cc(C3CCN(c4cc(Cl)nc(N)n4)CC3)[nH]n2)c1	-6.6	25.1*	2.5	1.7	0.4
Cc1ccc(/C=N/NC(=O)c2ccccc2OCc2ccc(F)cc2)o1	42.8*	-19.1	-3.0	-1.5	5.5
CCC(=O)N1CCCc2cc(S(=O)(=O)N3CCN(c4ncccn4)CC3)ccc21	1.3	24.2*	0.6	0.3	-0.1
CCCCCCN1CCN(C2CN(Cc3cn(Cc4ccc(C)cc4)nn3)S(=O)(=O)C2)CC1 (centres undefined)	-5.6	-13.3	/	/	1.8
O=C(Nc1ccc(S(=O)(=O)N2CCCC2)cc1)c1ccc(OCC2CCCO2)cc1 (centres undefined)	10.5	-10.8	5.9	5.3	7.5
CCC(=O)NCC(c1ccco1)N1CCN(c2ccc(OC)cc2)CC1 (centres undefined)	6.9	-0.9	0.4	0.8	17.3*
CCC(=O)c1ccc(N2CCN(C(=O)c3ccccc3F)CC2)c(F)c1	-5.2	1.6	2.1	2.4	5.0
O=C(CCCc1nc(-c2ccc(Cl)cc2)no1)NC1CCCC1	-4.6	4.0	/	/	17.0*
O=C(OCc1ccccc1)N1CCCCC1c1c(Cl)cccc1Br (centres undefined)	14.1	5.6	/	/	0.3
CC1(C)Cc2c(sc3ncn(N)c(=N)c23)CO1	-4.5	26.8*	1.3	-0.1	-0.5
COc1ccc(C(=O)COC(=O)CCN2C(=O)C3C4CCC(C4)C3C2=O)cc1 (centres undefined)	-17.0	24.3*	0.8	0.9	0.3
CC1(C(=O)NS(=O)(=O)Cc2ccccc2)CCN1C(=O)CCc1ccccc1 (centres undefined)	11.7	-5.4	/	/	0.4
CCOC(=O)C1C(C(=O)OCC)C2C(=O)C3C(C(=O)OCC)C(C(=O)OCC)C3C(=O)C12 (centres undefined)	0.0	-8.4	/	/	0.8
O=C(Nc1ccc(F)cc1F)N1CCN(C/C=C/c2ccccc2)CC1	2.1	-2.7	1.7	1.3	0.9
COc1ccc(/C=C\C(=O)O[C@@H]2C(O)C(O[C@@H]3OC(C)[C@H](O[C@@H]4OCC(O[C@H]5O[C@H](CO)[C@@H](O)C(O)C5O)C(O)C4O)C(O)C3O)[C@H](OC(=O)[C@]34CCC(C)(C)C[C@@H]3C3=CCC5[C@@]6(C)CC(O)C(O[C@@H]7OC(CO)C(O)[C@H](O)[C@H]7O)[C@@](C)(C(=O)O)C6CC[C@@]5(C)[C@]3(CO)CC4)O[C@H]2C)cc1 (some centres undefined)	-19.9	71.2*	/	/	90.1*
CSc1ccc(CNC(=O)C2(C)CCCN(C(C)=O)C2)cc1 (centres undefined)	-2.3	2.5	/	/	0.1
CCOC(=O)C1(CCOC)CCN(C/C=C/c2ccccc2OC)CC1	-1.3	30.7*	/	/	5.5
Cc1ccc(CNC(=O)[C@H](Cc2ccccc2)NC(=O)C2CCNCC2)cc1	17.3	30.6*	/	/	0.9
N#C/C(=C/c1ccc(-c2ccc(S(N)(=O)=O)cc2)o1)C(=O)Nc1ccccc1	11.2	28.1*	3.5	0.2	3.9
COC(=O)c1cccc(NC(=O)Nc2ccc(Cl)c(Cl)c2)c1	-6.6	20.8	19.5*	6.6	15.8*
COc1ccc(-n2nc3cc(C)c(NC(=O)C(C)C)cc3n2)cc1	/	/	1.9	0.8	/
N#CC1=C(N)OC2=C(CC/C2=C\c2ccccc2Cl)C1c1ccccc1Cl (centres undefined)	-10.3	-0.3	0.4	0.3	2.0
COc1ccccc1CCC(=O)OCC(=O)c1c(N)n(CC(C)C)c(=O)n(C)c1=O	-7.3	13.7	/	/	16.9*
COc1ccc(CCC(=O)OCC(=O)c2c(N)n(CC(C)C)c(=O)n(C)c2=O)cc1	-26.0	31.8*	/	/	15.9*
CC(=O)c1c(C)[nH]c(C(=O)Nc2ccc(Cl)cc2)c1C	4.1	-0.7	/	/	16.3*
CN(Cc1nccs1)C(=O)c1cc(COc2cccc3cnccc23)on1	-14.9	15.5	/	/	16.2*
